According to the array DNA melting data of Ke et al. (doi:10.1101/2024.01.08.574731):

Columns and labels:
[1] = folding enthalpy; higher = less favourable; fluorescence melt of hairpins on a sequencing array, two-state fit; settings: sodium 0.088 M
Outline: (§1)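 In 50 mM Na-HEPES pH 8.0 containing 25 mM NaCl, hairpins from the library on a sequenced MiSeq flow cell were imaged for Cy3 fluorescence at 2.5 °C steps up to 60 °C, with Cy3 and quencher oligos annealed. After normalisation to pre-quench Cy3 and to control constructs, two-state fits with bootstrapping gave melting temperature and folding enthalpy. Four replicates were combined by inverse-variance weighting, and fitted temperatures were shifted up by 9.35 °C to match UV melts.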

[2] = melting temperature; fluorescence melt of hairpins on a sequencing array, two-state fit, raised by 9.35 °C to match UV melts; settings: sodium 0.088 M
Outline: as §1

| Sequence | folding enthalpy [1] | Tm [2] |
| --- | --- | --- |
| GACTTAGCGAAAGCTGTC (((..(((....)))))) | -14.6 kcal/mol | 43.8 °C |
| GGCTACGAAAGTATTGCC ((((((....)))..))) | -20.1 kcal/mol | 44.1 °C |
| GCATGAGGAAACTCATGC (((((((....))))))) | -40.3 kcal/mol | 65.3 °C |
| GCATTTCGAAAGAATGC (((.(((....)))))) | -30.5 kcal/mol | 45.5 °C |
| GTGAAGGGAAACCTTCGC (.(((((....))))).) | -25.8 kcal/mol | 50.2 °C |
| GGTATTCGAAAGAAGACC (((.(((....))).))) | -43.2 kcal/mol | 50.8 °C |
| GATGCACGAAAGTGAATC (((.(((....))).))) | -23.4 kcal/mol | 50.8 °C |
| ATCTTGAAAAAGAT (((((....))))) | -9.95 kcal/mol | 32.9 °C |
| GGAAAGGAAACTTTCC ((((((....)))))) | -29.9 kcal/mol | 50 °C |
| GTGTTAGGAAACTAACGC (.(((((....))))).) | -21.8 kcal/mol | 47.4 °C |
| GCATTGCGAAAGCCCTGC (((..((....))..))) | -14.6 kcal/mol | 34.5 °C |
| GATCTTGCAAAAGATC ((((((....)))))) | -37.5 kcal/mol | 53.5 °C |
| GCATGGCGAAAGCAAAGC ((.(.((....)).).)) | -10.9 kcal/mol | 31.8 °C |
| GTTGCAGAAATGCAAC ((((((....)))))) | -35.3 kcal/mol | 57.5 °C |
| GCTGATGAAAATCAGC ((((((....)))))) | -35.8 kcal/mol | 60.6 °C |
| GTATGCGAAAGCATAC ((((((....)))))) | -28.3 kcal/mol | 69.2 °C |
| GAAAGGACGAAAGTCTTC (((..(((....)))))) | -11.8 kcal/mol | 24.9 °C |
| GGGCAACGAAAGTTTCCC (((.(((....))).))) | -32.1 kcal/mol | 47.4 °C |
| GTTTCCGAAAGGAATAAC ((((((....)))..))) | -12 kcal/mol | 30.2 °C |
| GGCACAGGAAACTGTACC ((.((((....)))).)) | -29.6 kcal/mol | 44.3 °C |
| GGCGTCGAAAGACACGCC ((((((....)))..))) | -32 kcal/mol | 55 °C |
| GTGATTGGAAACAATTGC (..((((....))))..) | -20.4 kcal/mol | 31.3 °C |
| GACACCGAAAGGTGGTC ((((((....))).))) | -12.8 kcal/mol | 55.6 °C |

| Sequence | folding enthalpy [1] | Tm [2] |
| --- | --- | --- |
| GATCAGCCTCCTGATC ((((((....)))))) | -34.4 kcal/mol | 49.1 °C |
| GCGGACTCCCGC ((((....)))) | -32.8 kcal/mol | 53.1 °C |
| CGTAGCGGAAACGCCACG (((.(((....))).))) | -32 kcal/mol | 46.9 °C |
| GCCGCCGAAAGGCGTGGC ((((((....)))..))) | -12.6 kcal/mol | 60.1 °C |
| GATCTCCTGGGAGATC ((((((....)))))) | -43.3 kcal/mol | 56.5 °C |
| GTTCCCGAAAGGGGGAAC ((((((....)))..))) | -19.3 kcal/mol | 48.4 °C |
| GGTCAACGAAAGTTCACC (((.(((....))).))) | -22.3 kcal/mol | 35.1 °C |
| GACCAGCGAAAGCTTGTC (((.(((....))).))) | -24 kcal/mol | 47.8 °C |
| GCGCCGCGAAAGCCGTGC ((.(.((....)).).)) | -20.5 kcal/mol | 52.1 °C |
| GTTGTCCGAAAGGAGAAC (((.(((....))).))) | -28.5 kcal/mol | 51.2 °C |
| GTATAACCGAAAGGTTAC (((..(((....)))))) | -11.4 kcal/mol | 31.8 °C |
| GGGTGTGGAAACGCATCC ((.((.(....).)).)) | -26.3 kcal/mol | 41.3 °C |
| GCTGCGCGAAAGCACCGC ((.(.((....)).).)) | -21.4 kcal/mol | 41.3 °C |
| GATCTTGCCCAAGATC ((((((....)))))) | -45.9 kcal/mol | 48.9 °C |
| GTTGGCGGAAACGCTGAC ((..(((....)))..)) | -16.8 kcal/mol | 45 °C |
| GCTGTGCGAAAGCCAAGC (((..((....))..))) | -19.2 kcal/mol | 46.2 °C |
| GAGACCGAAAGGTCACTC ((((((....)))..))) | -13.8 kcal/mol | 55.1 °C |
| GAACCCCGAAAGGGATTC (((.(((....))).))) | -28.5 kcal/mol | 46 °C |
| GATCTGGGGTCAGATC ((((((....)))))) | -34.5 kcal/mol | 48.7 °C |
| GATAGCGGAAACGTTATC ((((.((....)).)))) | -34.8 kcal/mol | 42.3 °C |
| GATCACTTTCGTGATC ((((((....)))))) | -36.8 kcal/mol | 56.4 °C |
| GATCGCACCTGCGATC ((((((....)))))) | -32.3 kcal/mol | 69.2 °C |
| GATTCGGGAAACTGAATC (((((.(....).))))) | -40.8 kcal/mol | 45 °C |

| Sequence | folding enthalpy [1] | Tm [2] |
| --- | --- | --- |
| GATCCTATTCAGGATC ((((((....)))))) | -44 kcal/mol | 52.6 °C |
| GGCTATCGAAAGATGCC (((.(((....)))))) | -25.3 kcal/mol | 52.8 °C |
| GAACACGAAAGTGAATTC ((((((....)))..))) | -13.3 kcal/mol | 25.1 °C |
| GATCAACGCGTTGATC ((((((....)))))) | -54.2 kcal/mol | 59.5 °C |
| GGTTTGGAAACAAACC ((((((....)))))) | -41.6 kcal/mol | 56.5 °C |
| GCCATAGGAAACTGTGGC ((((.((....)).)))) | -39.1 kcal/mol | 52.2 °C |
| GAGGGGGCGAAAGCCCTC (((..(((....)))))) | -7.85 kcal/mol | 40.6 °C |
| CGACTCGGAAACGACTCG (((.(((....))).))) | -30.6 kcal/mol | 34.2 °C |
| GTGATCCCGAAAGGGCAC (((..(((....)))))) | -14.4 kcal/mol | 39.9 °C |
| GATCGCTGGGCGATC ((((((...)))))) | -35.6 kcal/mol | 68.8 °C |
| GCCGGTACGAAAGTAGGC (((..(((....)))))) | -24.7 kcal/mol | 48.7 °C |
| GACAACGAAAGTTAGTC ((((((....))).))) | -24.7 kcal/mol | 42.4 °C |
| GATCATGCATATGATC ((((((....)))))) | -55.8 kcal/mol | 55.4 °C |
| GCGTGCTTACGC ((((....)))) | -16.9 kcal/mol | 54.9 °C |
| GCGCGCCGAAAGGCCCGC (((.(((....))).))) | -32.2 kcal/mol | 68.5 °C |
| GATCCTACAAAGGATC ((((((....)))))) | -36.3 kcal/mol | 49.5 °C |
| TCAGAGAAATCTGA (((((....))))) | -9.32 kcal/mol | 27.6 °C |
| GTAAACGAAAGTTGTAC ((((((....))).))) | -13.7 kcal/mol | 31.2 °C |
| GTTTGTGGAAACATAAAC ((((.((....)).)))) | -22.8 kcal/mol | 39.6 °C |
| GATCATAATAATGATC ((((((....)))))) | -35.4 kcal/mol | 45.4 °C |
| GCTCTCGAAAGAGCAGC ((((((....))).))) | -15.4 kcal/mol | 48.2 °C |
| GCTTGGCGAAAGCAAGGC ((.(.((....)).).)) | -14.9 kcal/mol | 45.6 °C |
| GGGCCGGGAAACCGGTCC ((.((((....)))).)) | -38.3 kcal/mol | 68.8 °C |
